The source made the active and inactive calls. The rule behind the calls is not given here.
Experiments:
HeLa [1] = assay: Induction of apoptosis in human HeLa cells assessed as viable cells at 0.15 uM after 24 hrs by annexin V-FITC/propidium iodide staining-based flow cytometric method (reference value: 97.39%); type: functional; conditions: read-out: Activity
HeLa [2] = assay: Disruption of microtubule network in human HeLa cells after 24 hrs by Hoechst 33342 staining-based immunofluorescence microscopic method; type: cell-based
Procedure, shortened: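 HeLa cells were plated at 4000 per well for 24 h, then exposed for 24 h to vehicle or drug (0.1-0.2 μM). Fixation was 4% paraformaldehyde, 10 min, 4 °C, then 0.1% Triton X-100, 5 min, and 1% BSA block, 1 h. Staining used anti-α-tubulin (1:100, 12 h, 4 °C), then FITC anti-mouse IgG (1:100, 30 min, 37 °C), with Hoechst 33342 for nuclei. Imaged by fluorescence microscopy.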

HeLa [3] = assay: Induction of apoptosis in human HeLa cells assessed as early apoptotic cells at 0.10 uM after 24 hrs by annexin V-FITC/propidium iodide staining-based flow cytometric method (reference value: 2.31%); type: functional
HeLa [4] = assay: Induction of apoptosis in human HeLa cells assessed as viable cells at 0.10 uM after 24 hrs by annexin V-FITC/propidium iodide staining-based flow cytometric method (reference value: 97.39%); type: functional; conditions: read-out: Activity
HeLa [5] = assay: Induction of apoptosis in human HeLa cells assessed as necrotic cells at 0.10 uM after 24 hrs by annexin V-FITC/propidium iodide staining-based flow cytometric method (reference value: 0.15%); type: functional
HeLa [6] = assay: Cell cycle arrest in human HeLa cells assessed as accumulation at G2/M phase at 0.25 uM after 24 hrs by propidium iodide staining-based flow cytometric method (reference value: 19.9%); type: functional
HeLa [7] = assay: Cell cycle arrest in human HeLa cells assessed as accumulation at sub G1 phase at 0.20 uM after 24 hrs by propidium iodide staining-based flow cytometric method (reference value: 7.6%); type: functional
HeLa [8] = assay: Induction of apoptosis in human HeLa cells assessed as membrane blebbing at 0.10 to 0.20 uM by microscopic method; type: functional, cell-based
Procedure, shortened: (§1)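 Morphology of HeLa cells was examined by light microscopy after 24 h exposure to 0.10, 0.15 or 0.20 μM, or 0.1% DMSO, alongside the annexin V/PI experiment.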

HeLa [9] = assay: Cell cycle arrest in human HeLa cells assessed as accumulation at S phase at 0.10 uM after 24 hrs by propidium iodide staining-based flow cytometric method (reference value: 10.3%); type: functional
HeLa [10] = assay: Cell cycle arrest in human HeLa cells assessed as accumulation at G2/M phase after 24 hrs by propidium iodide staining-based flow cytometric method; type: functional
HeLa [11] = assay: Induction of apoptosis in human HeLa cells assessed as early apoptotic cells at 0.15 uM after 24 hrs by annexin V-FITC/propidium iodide staining-based flow cytometric method (reference value: 2.31%); type: functional
HeLa [12] = assay: Cell cycle arrest in human HeLa cells assessed as accumulation at G2/M phase at 0.10 uM after 24 hrs by propidium iodide staining-based flow cytometric method (reference value: 19.9%); type: functional
HeLa [13] = assay: Induction of apoptosis in human HeLa cells after 24 hrs by annexin V-FITC/propidium iodide staining-based flow cytometric method; type: functional, cell-based
SMMC-7721 = assay: Antiproliferative activity against human SMMC7721 cells after 72 hrs by MTT assay; type: functional, cell-based; conditions: SMMC-7721, 72 h
Procedure, shortened: (§2)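 HeLa and SMMC-7721 cells in log phase were seeded at 4000-6000 cells/well. After 24 h, quadruplicate wells were treated with a series of concentrations for 72 h. DMSO stocks were 5 mmol/L, with final DMSO below 0.1%. MTT (10 mg/mL in PBS) was added for 4 h, medium replaced with DMSO, and OD read at 490 nm. IC50 came from at least five concentrations; mean and SD of at least three independent experiments.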

Tubulin = assay: Inhibition of tubulin (unknown origin) polymerization after 40 mins by fluorescence assay; type: protein-complex assay, Homo sapiens
Procedure, shortened: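 Fluorescence-based kit assay. Compounds, in duplicate, were warmed 1 min at 37 °C, then cold tubulin mix was added (2 mg/mL tubulin in 80 mM PIPES pH 6.9, 2.0 mM MgCl2, 0.5 mM EGTA, 1.0 mM GTP, 15% glycerol). Assembly was read at ex 360/em 450 nm each minute for 1 h at 37 °C; 0.1% DMSO vehicle. IC50 is the concentration halving assembly extent at 40 min, from four concentrations.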

HeLa [14] = assay: Induction of apoptosis in human HeLa cells assessed as late apoptotic cells at 0.10 uM after 24 hrs by annexin V-FITC/propidium iodide staining-based flow cytometric method (reference value: 0.15%); type: functional
HeLa [15] = assay: Induction of apoptosis in human HeLa cells assessed as cell shrinkage at 0.10 to 0.20 uM by microscopic method; type: functional, cell-based; procedure, shortened: as §1
HeLa [16] = assay: Induction of apoptosis in human HeLa cells assessed as late apoptotic cells at 0.15 uM after 24 hrs by annexin V-FITC/propidium iodide staining-based flow cytometric method (reference value: 0.15%); type: functional
K562 = assay: Antiproliferative activity against human K562 cells after 72 hrs by MTT assay; type: functional, cell-based; conditions: K562, 72 h
Procedure, shortened: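 K562 cells were grown in RPMI 1640 with 10% FBS at 37 °C in 5% CO2, then seeded at 4000-6000 cells/well. Quadruplicate wells were exposed to drug for 72 h, with final DMSO below 0.1%. After 4 h with MTT, solubilizer (10% SDS, 5% isobutyl alcohol, 0.01 M HCl) was added for 12 h, then OD read at 490 nm. IC50 came from at least five concentrations; mean and SD of at least three experiments.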

HeLa [17] = assay: Induction of apoptosis in human HeLa cells assessed as necrotic cells at 0.15 uM after 24 hrs by annexin V-FITC/propidium iodide staining-based flow cytometric method (reference value: 0.15%); type: functional
Sus scrofa = species: Sus scrofa; assay: Competitive binding affinity to porcine brain tubulin preincubated for 1 hr followed by colchicine addition measured after 1 hr by fluorescence assay
Procedure, shortened: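 Tubulin (4 μM) in 80 mM PIPES pH 6.9, 2 mM MgCl2 and 0.5 mM EGTA was preincubated 1 h at 37 °C with 0.1, 1, 5 or 10 μM test agent, with DMSO as control. Colchicine (10 μM) was then added for another 1 h at 37 °C. Tubulin-colchicine fluorescence was read at ex 340/em 435 nm and normalized to DMSO; at least three replicates, mean ± SD.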

HeLa [18] = assay: Cell cycle arrest in human HeLa cells assessed as accumulation at G0/G1 phase at 0.20 uM after 24 hrs by propidium iodide staining-based flow cytometric method (reference value: 62.2%); type: functional
HeLa [19] = assay: Antiproliferative activity against human HeLa cells after 72 hrs by MTT assay; type: functional, cell-based; procedure, shortened: as §2
HeLa [20] = assay: Induction of apoptosis in human HeLa cells assessed as viable cells at 0.20 uM after 24 hrs by annexin V-FITC/propidium iodide staining-based flow cytometric method (reference value: 97.39%); type: functional; conditions: read-out: Activity
HeLa [21] = assay: Cell cycle arrest in human HeLa cells assessed as accumulation at G2/M phase at 0.20 uM after 24 hrs by propidium iodide staining-based flow cytometric method (reference value: 19.9%); type: functional

## COC(=O)c1ccc2c(c1)NC(=O)CN2C(=O)c1cc(OC)c(OC)c(OC)c1
HeLa [1]
  viability at 0.15 µM: 69.7%
HeLa [2]
  Activity: Dose-dependent effect
HeLa [3]
  Activity: 12.1%
HeLa [4]
  viability at 0.1 µM: 76.1%
HeLa [5]
  Activity: 3.9%
HeLa [6]
  Activity: 44.6%
HeLa [7]
  Activity: 32.9%
HeLa [8]
  Activity: Active
HeLa [9]
  Activity: 9.9%
HeLa [10]
  Activity: Dose-dependent effect
HeLa [11]
  Activity: 16.5%
HeLa [12]
  Activity: 21.8%
HeLa [13]
  Activity: Dose-dependent effect
SMMC-7721
  IC50: 71 nM
Tubulin
  IC50: 3970 nM
HeLa [14]
  Activity: 7.87%
HeLa [15]
  Activity: Active
HeLa [16]
  Activity: 9.95%
K562
  IC50: 164 nM
HeLa [17]
  Activity: 3.81%
Sus scrofa
  Activity: Dose-dependent effect
HeLa [18]
  Activity: 18.4%
HeLa [19]
  IC50: 126 nM
HeLa [20]
  viability at 0.2 µM: 62.2%
HeLa [21]
  Activity: 40.4%

Reference: ChEMBL document CHEMBL4251573, “Synthesis and biological evaluation of N-substituted 3-oxo-1,2,3,4-tetrahydro-quinoxaline-6-carboxylic acid derivatives as tubulin polymerization inhibitors” (Eur J Med Chem, 2018)
